Experimental findings from ChEMBL document CHEMBL3739299, “8-Hydroxyquinoline-based inhibitors of the Rce1 protease disrupt Ras membrane localization in human cells” (Bioorg Med Chem, 2016) are described below.

The structures appear in SMILES notation. Active and inactive are the calls of the source. No cut-off for these calls is given here.

Series [1] addresses T1, CAAX prenyl protease 2 (Homo sapiens) (UniProt Q9Y256).
T1 sequence (whole entry): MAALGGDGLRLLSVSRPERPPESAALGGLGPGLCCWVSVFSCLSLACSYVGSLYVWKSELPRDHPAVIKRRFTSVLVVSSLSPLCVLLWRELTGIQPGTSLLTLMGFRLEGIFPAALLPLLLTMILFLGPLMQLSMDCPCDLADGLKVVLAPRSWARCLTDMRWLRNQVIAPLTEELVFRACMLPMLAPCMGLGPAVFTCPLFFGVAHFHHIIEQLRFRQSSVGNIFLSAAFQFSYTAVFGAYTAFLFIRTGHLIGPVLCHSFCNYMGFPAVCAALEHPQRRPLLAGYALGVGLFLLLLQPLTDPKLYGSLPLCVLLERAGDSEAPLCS
The series is described as follows: Inhibition of human Rce1-mediated CaaX protease activity using […] and […] as substrate assessed as residual activity at 10 uM measured every 30 to 60 seconds for 60 mins. The method, boiled down: (§1)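 Membranes from yeast SM3614 (ste24 rce1 null) overexpressing human Rce1, 0.25 mg/mL final in 200 mM Tris pH 7.5, 200 mM NaCl, 1 mg/mL BSA. […] Reaction started with 20 μM ABZ-KSKTKC(farnesyl)QLIM. Fluorescence (ex 320/em 420) read every 30–60 s for 60 min at 30 °C. Initial velocities trypsin-normalised; activity given as % of DMSO control.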

The target in series [2] is T2, CAAX prenyl protease 1 homolog (Homo sapiens) (UniProt O75844).
T2 sequence (whole entry): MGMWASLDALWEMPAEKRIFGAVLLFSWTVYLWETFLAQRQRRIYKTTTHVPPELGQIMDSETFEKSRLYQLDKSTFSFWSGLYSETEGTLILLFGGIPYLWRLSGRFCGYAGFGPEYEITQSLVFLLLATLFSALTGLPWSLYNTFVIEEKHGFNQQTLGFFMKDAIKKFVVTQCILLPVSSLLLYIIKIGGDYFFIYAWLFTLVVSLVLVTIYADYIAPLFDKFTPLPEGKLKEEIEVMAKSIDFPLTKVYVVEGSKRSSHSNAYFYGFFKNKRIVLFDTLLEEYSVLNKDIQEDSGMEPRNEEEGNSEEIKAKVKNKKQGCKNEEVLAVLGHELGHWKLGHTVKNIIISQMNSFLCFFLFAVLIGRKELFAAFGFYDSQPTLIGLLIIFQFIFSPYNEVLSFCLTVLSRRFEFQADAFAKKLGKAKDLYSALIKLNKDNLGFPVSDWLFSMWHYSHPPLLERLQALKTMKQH
The series is described as follows: Inhibition of human FACE1-mediated CaaX protease activity at 10 uM measured every 30 to 60 seconds for 60 mins. The method, boiled down:
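Human Ste24 overexpressed in yeast strain SM3614 (ste24 rce1 null); membranes 0.25 mg/mL final in 200 mM Tris pH 7.5, 200 mM NaCl, 1 mg/mL BSA. Pretreated 15 min at 30 °C with 10 μM compound in duplicate, then 20 μM ABZ-KSKTKC(farnesyl)VIQL substrate added. Fluorescence (ex 320/em 420) read every 30–60 s for 60 min at 30 °C. Initial velocities normalised via trypsin-digest maximum fluorescence and expressed as % of DMSO control. SD shown.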

The nature of series [3]: Cytotoxicity against human HCT116 cells assessed as cell death at 25 uM after 20 hrs by celltiter blue assay (reference value: 0.4%). Format: cell-based. Particulars: hct-116, 20 h. The gist of the method:
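HCT-116 cells grown in DMEM with 10% FBS and 1% NEAA at 37 °C, 5% CO2, seeded 7 × 10^3 per well, exposed 20 h to 25 μM compound (0.4% DMSO vehicle; untreated control). CellTiter-Blue added for 4 h, fluorescence read at 560/590 nm. Values relative to untreated cells, mean of three independent experiments with SEM.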

Another series concerns the target T3, CAAX prenyl protease 2 (Homo sapiens, UniProt Q9Y256).
T3 sequence (Q9Y256 whole entry): T1 sequence (whole entry)
The series is described as follows: Inhibition of human Rce1-mediated CaaX protease activity using ABZ-KSKTKC(farnesyl)QIIM and ABZ-KSKTKC(farnesyl)VIQI as substrate assessed as residual activity measured every 30 to 60 seconds for 60 mins. The gist of the method:
as §1

Regarding `CCCCCCCCOc1ccc(C(Nc2ccccc2)c2ccc3cccnc3c2O)cc1` (centres undefined), in series [1], the Activity was 89%.

`O=C(O)c1ccc(NC(c2ccc(F)cc2)c2ccc3cccnc3c2O)cc1` (centres undefined): in series [2], the inhibition entry was “inactive”. Moreover, the Cell death in series [3] is on record as less than 10%. Besides, the IC50 on CAAX prenyl protease 2 was found to be 8.2 µM. Besides, the Activity in series [1] was 32%. For the compound `C[C@@H](N[C@H](c1ccccc1)c1c(O)ccc2ccccc12)c1ccccc1`, the Activity in series [1] was found to be 63%.

Turning to `O=C(O)c1ccc(NC(c2cccnc2)c2ccc3cccnc3c2O)cc1` (centres undefined), in series [2], the inhibition result is “inactive”. Moreover, the IC50 at CAAX prenyl protease 2 is 14 µM. In series [1], the Activity came to 70%. For `O=C(O)c1ccc(NC(c2ccc3cccnc3c2O)c2c(F)cc(Br)cc2F)cc1` (centres undefined), the Cell death in series [3] is recorded as less than 10%. Further, in series [1], the Activity is 64%. As to `c1ccc(NC(c2ccccc2)c2ccc3cccnc3c2)cc1` (centres undefined), the Activity in series [1] came out at 82%. `Cc1ccc(NC(c2ccccc2)c2ccc3cccnc3c2O)cc1` (centres undefined): the inhibition result in series [2] is “inactive”. At CAAX prenyl protease 2, the IC50 was found to be 8.8 µM. Also, the Activity in series [1] came to 54%. On to `O=C(O)c1ccc(NC(c2ccccc2)c2ccc(Br)cc2)cc1` (centres undefined), for which the Activity in series [1] is 86%.

With `O=C(O)c1ccc(NC(c2ccc(Br)cc2)c2ccc(Br)cc2)cc1`, the Activity in series [1] came to 83%. On to `CCOC(=O)c1ccc(NC(c2ccc(C(F)(F)F)cc2)c2ccc3cccnc3c2O)cc1` (centres undefined), for which the Cell death in series [3] is on record as less than 10%. Further, the Activity in series [1] was determined as 89%.

In the case of `CCOC(=O)c1ccc(NC(c2ccccc2)c2ccc(Br)cc2)cc1` (centres undefined), in series [1], the Activity is 79%. In the case of `CCOC(=O)c1ccc(NC(c2ccc(F)cc2)c2ccc3cccnc3c2O)cc1` (centres undefined), in series [3], the Cell death is given as less than 10%. Moreover, in series [1], the Activity came to 63%. Turning to `Oc1c(C(Nc2ccccc2)c2c(F)cc(Br)cc2F)ccc2cccnc12` (centres undefined), the Cell death in series [3] is on record as less than 10%. Further, the Activity in series [1] was found to be 76%. Turning to `O=C(Nc1ccccc1)c1ccc(NC(c2ccc(Br)cc2)c2ccc(Br)cc2)cc1`, in series [1], the Activity turned out to be 80%. `c1ccc(NC(c2ccccc2)c2ccc3ccccc3c2)cc1` (centres undefined): in series [1], the Activity worked out at 77%. On to `Oc1c(C(Nc2ccccc2)c2ccccc2)ccc2ccccc12` (centres undefined), for which, in series [2], the inhibition entry was “inactive”. Moreover, the Cell death in series [3] is on record as less than 10%. Also, the IC50 at CAAX prenyl protease 2 came out at 4.9 µM. In series [1], the Activity is 17%.

As for `O=C(O)c1ccc2ccc(C(Nc3ccccc3)c3ccccc3)c(O)c2n1` (centres undefined), in series [1], the Activity turned out to be 77%.

As for `Oc1c(C(Nc2ccccc2)c2ccccc2)cc(Br)c2cccnc12` (centres undefined), in series [1], the Activity is 73%. On to `O=[N+]([O-])c1ccc(NC(c2ccc(Br)cc2)c2ccc3cccnc3c2O)cc1` (centres undefined), for which, in series [3], the Cell death was less than 10%. The Activity in series [1] is 64%. Turning to `CCOC(=O)c1ccc(NC(c2ccc(Br)cc2)c2ccc(Br)cc2)cc1`, the Activity in series [1] came out at 83%. With `Oc1c(C(Nc2nc3ccccc3s2)c2ccccc2)ccc2cccnc12` (centres undefined), in series [3], the Cell death was less than 10%. Moreover, the Activity in series [1] is 83%. `O=C(O)c1ccc(NC(c2ccccc2)c2ccc3ccccc3c2O)cc1` (centres undefined): the inhibition result in series [2] is “inactive”. The Cell death in series [3] is listed as less than 10%. In addition, at CAAX prenyl protease 2, the IC50 turned out to be 4.2 µM. For the same compound, the Activity in series [1] turned out to be 19%. For `O=C(O)c1ccc(NC(c2ccccc2)c2ccc3cccnc3c2O)cc1` (centres undefined), in that order: “inactive”, less than 10%, 6.9 µM and 25%. Take `O=C(O)c1ccc(NC(c2ccc3cccnc3c2O)C2CCCCC2)cc1` (centres undefined): the inhibition result in series [2] was “inactive”. Further, the Cell death in series [3] is reported as less than 10%. Further, the IC50 on CAAX prenyl protease 2 is 9.8 µM. The Activity in series [1] came out at 34%. Consider `Oc1c(C(Nc2ccccc2)C2CCCCC2)ccc2cccnc12` (centres undefined), for which, in series [3], the Cell death was less than 10%. In addition, the Activity in series [1] was 59%. For the compound `Oc1c(C(Nc2ccccc2)c2ccccc2)cc(Cl)c2cccnc12` (centres undefined), the Activity in series [1] is 68%. Turning to `O=C(Nc1ccccc1)c1ccc(NC(c2ccccc2)c2ccc(Br)cc2)cc1` (centres undefined), the Activity in series [1] is 78%. On the same count and under the same terms, then `O=C(Nc1ccc2ccccc2c1)c1ccc(NC(c2ccccc2)c2ccccc2)cc1`, with 89%; and `N#Cc1ccc2ccc(C(Nc3ccccc3)c3ccccc3)c(O)c2n1` (centres undefined), with 83%. In the case of `O=C(O)c1ccc(NC(c2ccccn2)c2ccc3cccnc3c2O)cc1` (centres undefined), the inhibition entry in series [2] was “inactive”. Also, the IC50 on CAAX prenyl protease 2 amounted to 38 µM. The Activity in series [1] came to 90%. Turning to `CC(C)(C)c1ccc(NC(c2ccccc2)c2ccc3ccccc3c2O)cc1` (centres undefined), the inhibition entry in series [2] was “inactive”. For the same compound, the Cell death in series [3] is less than 10%. In addition, at CAAX prenyl protease 2, the IC50 came out at 5 µM. The Activity in series [1] was 38%. In the case of `O=C(NC(c1ccccc1)c1ccc2cccnc2c1O)c1ccccc1` (centres undefined), in series [3], the Cell death is listed as less than 10%. In series [1], the Activity stood at 81%. Take `COC(=O)c1ccc(NC(c2ccccc2)c2ccc3cccnc3c2OC)cc1` (centres undefined): the Cell death in series [3] is recorded as less than 10%. Also, in series [1], the Activity is 65%. In the case of `O=C(OCc1ccccc1)c1ccc2ccc(C(Nc3ccccc3)c3ccccc3)c(O)c2n1` (centres undefined), in series [1], the Activity came out at 75%. As to `Oc1c(C(Nc2ccccc2)c2ccccc2)ccc2cc3ccccc3nc12` (centres undefined), the Activity in series [1] came to 51%.

As for `O=[N+]([O-])c1ccc(C(Nc2ccccc2)c2ccc3cccnc3c2O)cc1` (centres undefined), the inhibition entry in series [2] was “inactive”. Further, the IC50 on CAAX prenyl protease 2 worked out at 11 µM. In series [1], the Activity came out at 85%. In the case of `O=C(Nc1ccccc1)c1ccc(NC(c2ccccc2)c2ccccc2)cc1`, the Activity in series [1] worked out at 78%. Regarding `Oc1c(C(/N=C/c2ccccc2)c2ccccc2)ccc2cccnc12` (centres undefined), the Cell death in series [3] is less than 10%. Besides, the Activity in series [1] came to 73%.

In the case of `Oc1ccc2ccc(O)c(C(Nc3ccccc3)c3ccccc3)c2c1` (centres undefined), in series [3], the Cell death is on record as less than 10%. Besides, the Activity in series [1] worked out at 51%. In the case of `CCOC(=O)c1ccc(NC(c2ccccc2)c2ccccc2)cc1`, the Cell death in series [3] was less than 10%. Besides, the Activity in series [1] is 82%. As for `O=C(O)c1cccc(NC(=O)c2ccc(NC(c3ccccc3)c3ccccc3)cc2)c1`, the Activity in series [1] was 72%.

As to `CCOC(=O)c1ccc(NC(c2ccccc2)c2ccc3cccnc3c2O)cc1` (centres undefined), the Cell death in series [3] is less than 10%. Also, in series [1], the Activity came out at 52%.

Consider `N#Cc1ccc(NC(c2ccccc2)c2ccc3cccnc3c2O)cc1` (centres undefined), for which the Cell death in series [3] is on record as less than 10%. Also, the Activity in series [1] is 56%.

Consider `Cc1ccc(C(Nc2ccc(C(=O)O)cc2)c2ccc3cccnc3c2O)cc1` (centres undefined), for which the inhibition entry in series [2] was “inactive”. Further, the IC50 on CAAX prenyl protease 2 is 7.1 µM. Also, the Activity in series [1] came out at 32%. With `Cc1ccc2ccc(C(Nc3ccccc3)c3ccccc3)c(O)c2n1` (centres undefined), the Activity in series [1] was determined as 83%.

Take `Oc1c(CNc2ccccc2)ccc2cccnc12`: the Cell death in series [3] is given as less than 10%. For the same compound, the Activity in series [1] turned out to be 82%.

Take `CCOC(=O)c1ccc(NC(c2ccc3cccnc3c2O)C2CCCC2)cc1` (centres undefined): the Cell death in series [3] is on record as less than 10%. In addition, in series [1], the Activity came to 82%. On to `Oc1ccc2ccccc2c1C(Nc1ccccc1)c1ccccc1` (centres undefined), for which the Cell death in series [3] is on record as less than 10%. For the same compound, the Activity in series [1] worked out at 59%. `CCOC(=O)c1ccc(NC(c2ccc(Cl)cc2)c2ccc3cccnc3c2O)cc1` (centres undefined): in series [3], the Cell death is reported as less than 10%. In addition, in series [1], the Activity worked out at 71%.

Take `N#Cc1ccc(C(Nc2ccc(C(=O)O)cc2)c2ccc3cccnc3c2O)cc1` (centres undefined): in series [2], the inhibition result was “inactive”. Moreover, on CAAX prenyl protease 2, the IC50 is 16 µM. Also, the Activity in series [1] is 76%.

As to `O=C(O)c1ccc(NC(c2ccccc2)c2ccccc2)cc1`, the Activity in series [1] worked out at 90%.
